Here are results for 27 compounds from ChEMBL document CHEMBL1158548, “Tetrahydrochromenoimidazoles as potassium-competitive acid blockers (P-CABs): structure-activity relationship of their antisecretory properties and their affinity toward the hERG channel” (J Med Chem, 2010).

The nature of data set [1]: Inhibition of H+/K+ ATPase in hog gastric mucosa by malachite green based competitive binding assay. The class given is tissue-based, Sus scrofa. The method in brief: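 Hog gastric mucosa H+/K+-ATPase, isolated enzyme; competitive binding assay run at pH 7.4; pIC50 reported as geometric mean of 4-5 measurements.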
Data set [2] relates to Gastric gland. The data set can be described thus: Inhibition of acid secretion in New Zealand White rabbit intact gastric glands assessed as [14C]dimethylaminopyridine accumulation by radioactivity. Type of data set: functional, tissue-based. The conditions noted are these: Oryctolagus cuniculus. The method in brief:
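Gastric glands isolated intact from New Zealand rabbits; cellular activity read as reduced accumulation of the weak base 14C-dimethylaminopyridine; pIC50 given as geometric mean of 4-5 determinations.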

Data set [3] concerns Rattus norvegicus. The data set can be described thus: Inhibition of pentagastrin-stimulated acid secretion in intraduodenally dosed perfused Sprague-Dawley rat Ghosh Schild model. The conditions noted are these: intraduodenal. The class given is functional.
Data set [4] in a line: Partition coefficient, log D by HPLC. The following applies: octanol/water. The class given is physicochemical. The method in brief:
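logD by reversed-phase HPLC at 37 °C, calibrated with seven reference substances of known logD.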

In data set [5] the target is hERG (KCNH2) (Homo sapiens, UniProt Q12809). The data set can be described thus: Inhibition of human ERG expressed in CHO-K1 cells at 10 uM by whole-cell patch clamp technique. The class given is cell-based. The conditions noted are these: CHO-K1 cells that express human ERG. The method in brief: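 CHO-K1 cells stably transfected with hERG; whole-cell patch clamp recording of tail currents with test compound at 10 μM, three cells per compound; relative block of tail current amplitude given as arithmetic mean.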
Chain of hERG (KCNH2) (Q12809 whole entry): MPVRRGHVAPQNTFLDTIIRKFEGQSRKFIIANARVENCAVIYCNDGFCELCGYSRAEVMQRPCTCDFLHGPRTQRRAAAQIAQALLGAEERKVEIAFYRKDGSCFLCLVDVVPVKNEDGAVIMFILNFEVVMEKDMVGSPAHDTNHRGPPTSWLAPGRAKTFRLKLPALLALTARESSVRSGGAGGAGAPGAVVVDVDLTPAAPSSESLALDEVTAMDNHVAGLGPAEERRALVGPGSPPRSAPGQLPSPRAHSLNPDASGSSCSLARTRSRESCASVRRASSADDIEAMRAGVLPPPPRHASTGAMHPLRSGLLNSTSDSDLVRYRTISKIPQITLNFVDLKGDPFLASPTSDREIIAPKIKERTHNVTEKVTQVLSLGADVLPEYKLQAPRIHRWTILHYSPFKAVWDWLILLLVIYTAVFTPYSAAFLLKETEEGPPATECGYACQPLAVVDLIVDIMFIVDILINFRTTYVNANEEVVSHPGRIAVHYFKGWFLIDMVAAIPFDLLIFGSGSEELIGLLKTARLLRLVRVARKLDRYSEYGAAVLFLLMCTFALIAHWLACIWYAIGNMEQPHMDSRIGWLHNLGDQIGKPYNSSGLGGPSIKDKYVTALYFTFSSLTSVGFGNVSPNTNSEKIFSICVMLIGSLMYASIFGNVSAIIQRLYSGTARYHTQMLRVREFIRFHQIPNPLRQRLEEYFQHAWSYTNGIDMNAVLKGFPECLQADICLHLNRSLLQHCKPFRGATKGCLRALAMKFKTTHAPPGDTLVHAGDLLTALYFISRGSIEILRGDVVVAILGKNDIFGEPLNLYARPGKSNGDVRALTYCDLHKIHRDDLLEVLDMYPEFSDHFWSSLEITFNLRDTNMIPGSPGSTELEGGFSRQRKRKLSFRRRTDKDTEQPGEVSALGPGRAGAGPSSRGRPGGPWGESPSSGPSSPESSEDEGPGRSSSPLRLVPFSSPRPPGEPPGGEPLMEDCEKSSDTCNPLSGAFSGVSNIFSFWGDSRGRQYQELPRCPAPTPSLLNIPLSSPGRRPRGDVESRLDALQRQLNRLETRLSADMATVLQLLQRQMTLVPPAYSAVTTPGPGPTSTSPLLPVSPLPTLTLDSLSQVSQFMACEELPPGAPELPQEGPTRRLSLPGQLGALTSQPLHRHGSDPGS

Take `CCOC1CN(C(=O)c2cc3c(nc(C)n3C)c3c2CC[C@@H](c2ccccc2C)O3)C1`: the pIC50 in data set [1] was determined as 4.5. In addition, the IC50 in data set [2] was 0.794 µM. Moreover, in data set [3], the 50% effect level (ED50) was put at a dose of 0.4 µmol/kg. Moreover, the logD in data set [4] stood at 3. The compound further gave an inhibition at 10 µM in data set [5] of 70%.
`Cc1ccccc1[C@@H]1CCc2c(C(=O)NCC[S+](C)[O-])cc3c(nc(C)n3C)c2O1` (stereo partly specified): the pIC50 in data set [1] came to 4.6. Also, the 50% effect level in data set [3] (ED50) was put at a dose of 1.4 µmol/kg. For the same compound, testing at 10 µM in data set [5] gave an inhibition of 6%.
For the compound `COCCN(C)C(=O)c1cc2c(nc(C)n2C)c2c1CC[C@@H](c1ccccc1C)O2`, the pIC50 in data set [1] was found to be 4.9. The IC50 in data set [2] is 3.16 µM. In data set [3], this compound displayed an ED50 of 1.2 µmol/kg. In data set [4], this compound displayed a logD of 2.9. The same compound returned an inhibition at 10 µM in data set [5] of 8%.
The compound `Cc1ccccc1[C@@H]1CCc2c(C(=O)NCC3CCCCO3)cc3c(nc(C)n3C)c2O1` (stereo partly specified) showed a pIC50 in data set [1] below 5. The IC50 in data set [2] was 6.31 µM. In data set [3], this compound registered a 50% effective dose (ED50) of 1.2 µmol/kg. Further, the logD in data set [4] is 3.3. Moreover, testing at 10 µM in data set [5] gave an inhibition of 54%.
For `CSCCNC(=O)c1cc2c(nc(C)n2C)c2c1CC[C@@H](c1ccccc1C)O2` the same measures were 4.8, 1.26 µM, 1 µmol/kg, 3.2 and 73%.
For `Cc1ccccc1[C@@H]1CCc2c(C(=O)N3CC(O)C3)cc3c(nc(C)n3C)c2O1`, in that order: 5, 39.8 µM, 1.2 µmol/kg, 2.4 and 11%.
For `Cc1ccccc1[C@@H]1CCc2c(C(=O)N3CCOCC3)cc3c(nc(C)n3C)c2O1`, in that order: 4.8, 5.01 µM, 1 µmol/kg, 2.8 and 4%.
`CNC(=O)c1cc2c(nc(C)n2C)c2c1CC[C@@H](c1ccccc1)O2`: the pIC50 in data set [1] is reported as 4.8. The half-inhibitory concentration (IC50) in data set [2] was 6.31 µM. The same compound returned an ED50 in data set [3] of 0.5 µmol/kg. For the same compound, in data set [4], the logD was 2.4. In addition, the inhibition at 10 µM in data set [5] worked out at 26%.
For `Cc1nc2c3c(c(C(=O)N(C)C)cc2n1C)CC[C@@H](c1cccs1)O3`, in that order: 5, 50.1 µM, 2 µmol/kg, 2.4 and 9%.
For `COCc1nc2c3c(c(C(=O)N(C)C)cc2n1C)CC[C@@H](c1ccccc1C)O3`, in that order: 4.57, 45.7 µM, 3 µmol/kg, 2.9 and 7%.
For `Cc1nc2c3c(c(C(=O)N4CCC4)cc2n1C)CC[C@@H](c1ccccc1)O3` the same measures were 4.9, 2.51 µM, 0.3 µmol/kg, 2.6 and 18%.
Regarding `Cc1nc2c3c(c(C(=O)N4CCC4)cc2n1C)CC[C@@H](c1ccc(Cl)cc1)O3`, the pIC50 in data set [1] amounted to 5.3. Further, in data set [2], the IC50 was 1.26 µM. In data set [3], the ED50 was determined as 0.16 µmol/kg. The logD in data set [4] worked out at 3. At 10 µM the inhibition in data set [5] was 84%.
For `COCCNC(=O)c1cc2c(nc(C)n2C)c2c1CC[C@@H](c1ccccc1C)O2`, in that order: 4.9, 3.16 µM, 0.8 µmol/kg, 2.8 and 55%.
For `Cc1ccccc1[C@@H]1CCc2c(C(=O)NCC3CCCO3)cc3c(nc(C)n3C)c2O1` (stereo partly specified), in that order: 4.3, 3.16 µM, 1 µmol/kg, 3 and 75%.
For the compound `Cc1cc(F)ccc1[C@@H]1CCc2c(C(=O)N(C)C)cc3c(nc(C)n3C)c2O1`, the pIC50 in data set [1] is recorded as 5.6. The IC50 in data set [2] was 0.501 µM. The same compound showed an ED50 in data set [3] below 0.3 µmol/kg. Further, the logD in data set [4] was determined as 2.9. In data set [5], this compound gave an inhibition at 10 µM of 19%.
For `Cc1ccccc1[C@@H]1CCc2c(C(=O)N3CC(CO)C3)cc3c(nc(C)n3C)c2O1` the same measures were 5, 63.1 µM, 1.4 µmol/kg, 2.4 and 2%.
Compound `Cc1ccccc1[C@@H]1CCc2c(C(=O)NCC#N)cc3c(nc(C)n3C)c2O1` came in with a negative-log IC50 (pIC50) in data set [1] of 4.7. Also, in data set [2], the IC50 is 12.6 µM. This compound also came in with an ED50 in data set [3] of 3 µmol/kg. This compound also registered a logD in data set [4] of 2.9. The compound also showed an inhibition at 10 µM in data set [5] of 18%.
For `Cc1nc2c3c(c(C(=O)N(C)C)cc2n1C)CC[C@@H](c1ccc(F)cc1Cl)O3`, in that order: 5.4, 0.794 µM, 0.1 µmol/kg, 3 and 33%.
For `Cc1ccccc1[C@@H]1CCc2c(C(N)=O)cc3c(nc(C)n3C)c2O1`, in that order: 4.8, 5.01 µM, 2 µmol/kg, 2.5 and 14%.
For `Cc1nc2c3c(c(C(=O)N(C)C)cc2n1C)CC[C@@H](c1ccccc1)O3` the same measures were 5.3, 3.16 µM, 0.26 µmol/kg, 2.5 and 28%.
`Cc1ccccc1[C@@H]1CCc2c(C(=O)NC3COC3)cc3c(nc(C)n3C)c2O1` showed a pIC50 in data set [1] of 4.6. Moreover, the IC50 in data set [2] is 10 µM. The ED50 in data set [3] stood at 2 µmol/kg. The compound also yielded a log distribution coefficient (logD) in data set [4] of 2.6. In data set [5], this compound displayed an inhibition at 10 µM of 49%.
`COC1(C)CN(C(=O)c2cc3c(nc(C)n3C)c3c2CC[C@@H](c2ccccc2C)O3)C1` registered a pIC50 in data set [1] of 4.3. Besides, the IC50 in data set [2] is 3.16 µM. In data set [3], the ED50 was found to be 1 µmol/kg. Further, at 10 µM the inhibition in data set [5] was 20%.
`Cc1ccccc1[C@@H]1CCc2c(C(=O)NC(C)C)cc3c(nc(C)n3C)c2O1` gave a pIC50 in data set [1] of 4.7. In addition, the half-maximal inhibitory concentration (IC50) in data set [2] was 0.631 µM. The same compound came in with an ED50 in data set [3] of 0.45 µmol/kg. For the same compound, the logD in data set [4] turned out to be 3.1. The same compound gave an inhibition at 10 µM in data set [5] of 30%.
For `Cc1ccccc1[C@@H]1CCc2c(C(=O)N3CCC3)cc3c(nc(C)n3C)c2O1` the same measures were 5.5, 0.794 µM, 0.3 µmol/kg, 2.8 and 14%.
The compound `CNC(=O)c1cc2c(nc(C)n2C)c2c1CC[C@@H](c1ccc(Cl)cc1)O2` gave a pIC50 in data set [1] below 5. Moreover, the IC50 in data set [2] is 2 µM. The 50% effect level in data set [3] (ED50) was put at a dose of 0.3 µmol/kg. Further, the logD in data set [4] was 2.9. In data set [5], this compound returned an inhibition at 10 µM of 68%.
Regarding `CONC(=O)c1cc2c(nc(C)n2C)c2c1CC[C@@H](c1ccccc1C)O2`, the pIC50 in data set [1] amounted to 4.6. The IC50 in data set [2] is 10 µM. In data set [3], this compound showed an ED50 of 1.8 µmol/kg. The compound further yielded a log distribution coefficient (logD) in data set [4] of 2.6. The inhibition at 10 µM in data set [5] is 13%.
`Cc1ccccc1[C@@H]1CCc2c(C(=O)N(C)C)cc3c(nc(CO)n3C)c2O1`: in data set [2], the IC50 is 1.17 µM. The compound also yielded an ED50 in data set [3] of 1 µmol/kg. The logD in data set [4] was determined as 2.5. The same compound had an inhibition at 10 µM in data set [5] of 12%.
